Laboratory results: ChEMBL document CHEMBL1828552, “Synthesis and studies of novel 2-(4-cyano-3-trifluoromethylphenyl amino)-4-(quinoline-4-yloxy)-6-(piperazinyl/piperidinyl)-s-triazines as potential antimicrobial, antimycobacterial and anticancer agents” (2011)
≈ marks a conversion by molar mass, not a printed value.

System: Proteus vulgaris
Experiment: Antibacterial activity against 10^5 CFU/mL Proteus vulgaris MTCC 1771 after 24 hrs by agar streak dilution method
Format: functional
Details: MTCC 1771, 24 h
How it was run: (§1)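 Agar streak dilution. Stock 100 µg/mL in DMSO; graded amounts were mixed into molten nutrient agar and poured at 4–5 mm depth. Plates carried serial dilutions over […]. About 10⁵ CFU/mL of each bacterium was applied, and plates were incubated at 37 ± 1 °C for 24 h. MIC was read from the dilution series.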

Row | SMILES | MIC
1 | CC(=O)N1CCN(c2nc(Nc3ccc(C#N)c(C(F)(F)F)c3)nc(Oc3ccnc4ccccc34)n2)CC1 | 6.25 µg/mL (≈ 11.7 µM)

System: Candida albicans
Experiment: Antifungal activity against 10^5 CFU/mL Candida albicans MTCC 183 after 48 hrs by disc diffusion technique
Format: functional
Details: not given

Row | SMILES | inhibition zone (IZ)
2 | CC(=O)N1CCN(c2nc(Nc3ccc(C#N)c(C(F)(F)F)c3)nc(Oc3ccnc4ccccc34)n2)CC1 | 17 mm

System: Escherichia coli
Experiment: Antibacterial activity against 10^5 CFU/mL Escherichia coli MTCC 739 after 24 hrs by agar streak dilution method
Format: functional
Details: MTCC 739, 24 h
How it was run: as §1

Row | SMILES | MIC
3 | CC(=O)N1CCN(c2nc(Nc3ccc(C#N)c(C(F)(F)F)c3)nc(Oc3ccnc4ccccc34)n2)CC1 | 12.5 µg/mL (≈ 23.4 µM)

System: Pseudomonas aeruginosa
Experiment: Antibacterial activity against 10^5 CFU/mL Pseudomonas aeruginosa MTCC 741 after 24 hrs by agar streak dilution method
Format: functional
Details: MTCC 741, 24 h
How it was run: as §1

Row | SMILES | MIC
4 | CC(=O)N1CCN(c2nc(Nc3ccc(C#N)c(C(F)(F)F)c3)nc(Oc3ccnc4ccccc34)n2)CC1 | 12.5 µg/mL (≈ 23.4 µM)

System: Bacillus cereus
Experiment: Antibacterial activity against 10^5 CFU/mL Bacillus cereus MTCC 619 after 24 hrs by disc diffusion technique
Format: functional
Details: not given
How it was run: (§2)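 Disc diffusion on Mueller–Hinton agar poured 5 mm deep. The surface was swabbed with a 10⁵ CFU/mL […] suspension. Filter-paper discs 6.25 mm in diameter were soaked in compound in DMSO and placed on the agar. Plates were incubated 24 h at 37 ± 1 °C, and the inhibition zone was measured in mm. A DMSO disc served as blank.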

Row | SMILES | inhibition zone (IZ)
5 | CC(=O)N1CCN(c2nc(Nc3ccc(C#N)c(C(F)(F)F)c3)nc(Oc3ccnc4ccccc34)n2)CC1 | 24 mm

System: Bacillus cereus
Experiment: Antibacterial activity against 10^5 CFU/mL Bacillus cereus MTCC 619 after 24 hrs by agar streak dilution method
Format: functional
Details: MTCC 619, 24 h
How it was run: as §1

Row | SMILES | MIC
6 | CC(=O)N1CCN(c2nc(Nc3ccc(C#N)c(C(F)(F)F)c3)nc(Oc3ccnc4ccccc34)n2)CC1 | 12.5 µg/mL (≈ 23.4 µM)

System: Aspergillus fumigatus
Experiment: Antifungal activity against 10^5 CFU/mL Aspergillus fumigatus MTCC 343 after 48 hrs by agar streak dilution method
Format: functional
Details: MTCC 343, 48 h
How it was run: (§3)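 Agar streak dilution for fungi. Stock 100 µg/mL in DMSO; graded amounts were mixed into molten Sabouraud dextrose agar and poured at 4–5 mm depth. Serial dilutions ran over […]. About 10⁵ CFU/mL inoculum was applied, with incubation at 37 ± 1 °C for 48 h. MIC was read from the dilution series.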

Row | SMILES | MIC
7 | CC(=O)N1CCN(c2nc(Nc3ccc(C#N)c(C(F)(F)F)c3)nc(Oc3ccnc4ccccc34)n2)CC1 | 100 µg/mL (≈ 187 µM)

System: Shigella flexneri
Experiment: Antibacterial activity against 10^5 CFU/mL Shigella flexneri MTCC 1457 after 24 hrs by disc diffusion technique
Format: functional
Details: not given
How it was run: as §2

Row | SMILES | inhibition zone (IZ)
8 | CC(=O)N1CCN(c2nc(Nc3ccc(C#N)c(C(F)(F)F)c3)nc(Oc3ccnc4ccccc34)n2)CC1 | 23 mm

System: Aspergillus fumigatus
Experiment: Antifungal activity against 10^5 CFU/mL Aspergillus fumigatus MTCC 343 after 48 hrs by disc diffusion technique
Format: functional
Details: not given

Row | SMILES | inhibition zone (IZ)
9 | CC(=O)N1CCN(c2nc(Nc3ccc(C#N)c(C(F)(F)F)c3)nc(Oc3ccnc4ccccc34)n2)CC1 | 21 mm

System: Klebsiella pneumoniae
Experiment: Antibacterial activity against 10^5 CFU/mL Klebsiella pneumoniae MTCC 109 after 24 hrs by agar streak dilution method
Format: functional
Details: MTCC 109, 24 h
How it was run: as §1

Row | SMILES | MIC
10 | CC(=O)N1CCN(c2nc(Nc3ccc(C#N)c(C(F)(F)F)c3)nc(Oc3ccnc4ccccc34)n2)CC1 | 50 µg/mL (≈ 93.5 µM)

System: Pseudomonas aeruginosa
Experiment: Antibacterial activity against 10^5 CFU/mL Pseudomonas aeruginosa MTCC 741 after 24 hrs by disc diffusion technique
Format: functional
Details: not given
How it was run: as §2

Row | SMILES | inhibition zone (IZ)
11 | CC(=O)N1CCN(c2nc(Nc3ccc(C#N)c(C(F)(F)F)c3)nc(Oc3ccnc4ccccc34)n2)CC1 | 24 mm

System: DU-145
Experiment: Cytotoxicity against […] human DU145 cells after 48 hrs by SRB assay
Format: functional
Details: DU-145, 48 h
How it was run: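 SRB assay in DU-145 cells grown in RPMI 1640 with 10% FBS and 2 mM L-glutamine. Cells were plated and held 24 h before addition of four 10-fold concentrations. After 48 h, cells were TCA-fixed, stained with 0.4% SRB and read at 540 nm. GI50, TGI and LC50 were derived against time-zero and control wells; each value is the mean of three experiments.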

Row | SMILES | GI50 | LC50 (concentration giving 50% net cell kill relative to time zero) | TGI
12 | CC(=O)N1CCN(c2nc(Nc3ccc(C#N)c(C(F)(F)F)c3)nc(Oc3ccnc4ccccc34)n2)CC1 | 75.1 µM | > 100 µM | > 100 µM

System: Staphylococcus aureus
Experiment: Antibacterial activity against 10^5 CFU/mL Staphylococcus aureus MTCC 96 after 24 hrs by disc diffusion technique
Format: functional
Details: not given
How it was run: as §2

Row | SMILES | inhibition zone (IZ)
13 | CC(=O)N1CCN(c2nc(Nc3ccc(C#N)c(C(F)(F)F)c3)nc(Oc3ccnc4ccccc34)n2)CC1 | 26 mm

System: Salmonella typhi
Experiment: Antibacterial activity against 10^5 CFU/mL Salmonella typhi MTCC 733 after 24 hrs by agar streak dilution method
Format: functional, Salmonella enterica subsp. enterica serovar Typhi
Details: Salmonella enterica, MTCC 733, 24 h

Row | SMILES | MIC
14 | CC(=O)N1CCN(c2nc(Nc3ccc(C#N)c(C(F)(F)F)c3)nc(Oc3ccnc4ccccc34)n2)CC1 | 100 µg/mL (≈ 187 µM)

System: Aspergillus clavatus
Experiment: Antifungal activity against 10^5 CFU/mL Aspergillus clavatus MTCC 1323 after 48 hrs by agar streak dilution method
Format: functional
Details: MTCC 1323, 48 h
How it was run: as §3

Row | SMILES | MIC
15 | CC(=O)N1CCN(c2nc(Nc3ccc(C#N)c(C(F)(F)F)c3)nc(Oc3ccnc4ccccc34)n2)CC1 | 12.5 µg/mL (≈ 23.4 µM)

System: Aspergillus niger
Experiment: Antifungal activity against 10^5 CFU/mL Aspergillus niger MTCC 282 after 48 hrs by agar streak dilution method
Format: functional
Details: MTCC 282, 48 h
How it was run: as §3

Row | SMILES | MIC
16 | CC(=O)N1CCN(c2nc(Nc3ccc(C#N)c(C(F)(F)F)c3)nc(Oc3ccnc4ccccc34)n2)CC1 | 100 µg/mL (≈ 187 µM)

System: Aspergillus clavatus
Experiment: Antifungal activity against 10^5 CFU/mL Aspergillus clavatus MTCC 1323 after 48 hrs by disc diffusion technique
Format: functional
Details: not given

Row | SMILES | inhibition zone (IZ)
17 | CC(=O)N1CCN(c2nc(Nc3ccc(C#N)c(C(F)(F)F)c3)nc(Oc3ccnc4ccccc34)n2)CC1 | 27 mm

System: Salmonella typhi
Experiment: Antibacterial activity against 10^5 CFU/mL Salmonella typhi MTCC 733 after 24 hrs by disc diffusion technique
Format: functional, Salmonella enterica subsp. enterica serovar Typhi
Details: not given
How it was run: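 Disc diffusion. Mueller-Hinton agar autoclaved 120 °C 30 min, poured 5 mm deep. Surface swabbed with 10⁵ CFU/mL suspension […]. 6.25 mm filter-paper discs soaked in compound in DMSO; DMSO-only disc as blank. Incubated 37 ± 1 °C, 24 h for bacteria or 48 h for fungi. Ciprofloxacin and ketoconazole discs as reference drugs. Inhibition zone measured in mm.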

Row | SMILES | inhibition zone (IZ)
18 | CC(=O)N1CCN(c2nc(Nc3ccc(C#N)c(C(F)(F)F)c3)nc(Oc3ccnc4ccccc34)n2)CC1 | 23 mm

System: Klebsiella pneumoniae
Experiment: Antibacterial activity against 10^5 CFU/mL Klebsiella pneumoniae MTCC 109 after 24 hrs by disc diffusion technique
Format: functional
Details: not given
How it was run: as §2

Row | SMILES | inhibition zone (IZ)
19 | CC(=O)N1CCN(c2nc(Nc3ccc(C#N)c(C(F)(F)F)c3)nc(Oc3ccnc4ccccc34)n2)CC1 | 23 mm

System: Aspergillus niger
Experiment: Antifungal activity against 10^5 CFU/mL Aspergillus niger MTCC 282 after 48 hrs by disc diffusion technique
Format: functional
Details: not given

Row | SMILES | inhibition zone (IZ)
20 | CC(=O)N1CCN(c2nc(Nc3ccc(C#N)c(C(F)(F)F)c3)nc(Oc3ccnc4ccccc34)n2)CC1 | 21 mm

System: Candida albicans
Experiment: Antifungal activity against 10^5 CFU/mL Candida albicans MTCC 183 after 48 hrs by agar streak dilution method
Format: functional
Details: MTCC 183, 48 h
How it was run: as §3

Row | SMILES | MIC
21 | CC(=O)N1CCN(c2nc(Nc3ccc(C#N)c(C(F)(F)F)c3)nc(Oc3ccnc4ccccc34)n2)CC1 | 100 µg/mL (≈ 187 µM)

System: Shigella flexneri
Experiment: Antibacterial activity against 10^5 CFU/mL Shigella flexneri MTCC 1457 after 24 hrs by agar streak dilution method
Format: functional
Details: MTCC 1457, 24 h
How it was run: as §1

Row | SMILES | MIC
22 | CC(=O)N1CCN(c2nc(Nc3ccc(C#N)c(C(F)(F)F)c3)nc(Oc3ccnc4ccccc34)n2)CC1 | 25 µg/mL (≈ 46.8 µM)

System: Escherichia coli
Experiment: Antibacterial activity against 10^5 CFU/mL Escherichia coli MTCC 739 after 24 hrs by disc diffusion technique
Format: functional
Details: not given
How it was run: as §2

Row | SMILES | inhibition zone (IZ)
23 | CC(=O)N1CCN(c2nc(Nc3ccc(C#N)c(C(F)(F)F)c3)nc(Oc3ccnc4ccccc34)n2)CC1 | 24 mm

System: Staphylococcus aureus
Experiment: Antibacterial activity against 10^5 CFU/mL Staphylococcus aureus MTCC 96 after 24 hrs by agar streak dilution method
Format: functional
Details: MTCC 96, 24 h
How it was run: as §1

Row | SMILES | MIC
24 | CC(=O)N1CCN(c2nc(Nc3ccc(C#N)c(C(F)(F)F)c3)nc(Oc3ccnc4ccccc34)n2)CC1 | 12.5 µg/mL (≈ 23.4 µM)

System: Proteus vulgaris
Experiment: Antibacterial activity against 10^5 CFU/mL Proteus vulgaris MTCC 1771 after 24 hrs by disc diffusion technique
Format: functional
Details: not given
How it was run: as §2

Row | SMILES | inhibition zone (IZ)
25 | CC(=O)N1CCN(c2nc(Nc3ccc(C#N)c(C(F)(F)F)c3)nc(Oc3ccnc4ccccc34)n2)CC1 | 27 mm
